Compounds with a hit are over-represented: about 0.77% of the library has one in this group of screens.
mIAP block = inhibitors of mouse IAP, primary screen, biochemical, luminescence, uHTS | 330,000 tested, 0.2% active | inhibition, % at 10 µM | AID 2806, 2010 | purified mouse IAP, CDP-Star luminescence, 30 min;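 active = inhibition of at least 40% at 10 µM in the primary screen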;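 also: plate controls were DMSO with enzyme for no effect and no enzyme wells for full effect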
hIAP act = human IAP activators, primary screen, biochemical, luminescence, uHTS; Intestinal-type alkaline phosphatase (Homo sapiens), P09923; purified human IAP, CDP-Star luminescence, 30 min; active compounds read high; 1 = vehicle-only enzyme, 0 = enzyme-free background; activation factor at 10 µM; 330,000 tested, 0.16% active;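 active = activation factor of the enzyme at least 2-fold when tested at 20 µM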
Target sequence (P09923 whole entry, looked up): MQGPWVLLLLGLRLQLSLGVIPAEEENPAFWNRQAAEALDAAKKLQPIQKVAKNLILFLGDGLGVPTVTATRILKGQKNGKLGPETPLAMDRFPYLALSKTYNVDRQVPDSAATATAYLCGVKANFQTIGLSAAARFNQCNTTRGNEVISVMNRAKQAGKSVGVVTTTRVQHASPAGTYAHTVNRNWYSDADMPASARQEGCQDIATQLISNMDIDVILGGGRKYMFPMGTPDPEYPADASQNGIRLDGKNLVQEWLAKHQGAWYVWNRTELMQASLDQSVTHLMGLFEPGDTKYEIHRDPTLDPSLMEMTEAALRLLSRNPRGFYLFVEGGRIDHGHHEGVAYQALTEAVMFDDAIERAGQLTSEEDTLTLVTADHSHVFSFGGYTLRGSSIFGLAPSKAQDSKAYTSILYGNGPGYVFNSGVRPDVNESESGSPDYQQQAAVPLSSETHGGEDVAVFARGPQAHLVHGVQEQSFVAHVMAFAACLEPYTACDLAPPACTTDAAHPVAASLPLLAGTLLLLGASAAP
bIAP act = bovine intestinal alkaline phosphatase activators, primary screen, biochemical, bovine IAP, CDP-star luminescence; alkaline phosphatase, intestinal [Bos taurus]; purified bovine IAP, 30 min; active compounds read high; fold of DMSO-control signal, blank-subtracted; activation factor at 20 µM; 200,000 tested, 0.17% active; AID 1016, 2008;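 active = activation factor of 2 or more at 20 µM, a signal rise over negative controls twice the positive control's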
hIAP block = human IAP inhibitors, primary screen, biochemical, luminescence, uHTS | Intestinal-type alkaline phosphatase (Homo sapiens), P09923 | purified IAP, CDP-Star luminescence, 30 min | inhibition, % at 10 µM | 330,000 tested, 0.12% active | AID 2544, 2010;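 active = inhibition reaching a set limit with compound at 10 µM in the primary screen, cut at about 35% in these data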;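 also: plate controls were DMSO wells with enzyme for no effect and no-enzyme buffer wells for full effect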
bIAP inh = bovine intestinal alkaline phosphatase inhibitors, primary screen, selectivity assay for TNAP inhibitor project, biochemical, bovine IAP, CDP-star luminescence; 190,000 tested, under 10 active; inhibition, % at 20 µM; purified bovine IAP, 30 min;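 active = over 50% inhibition of intestinal alkaline phosphatase at 20 µM in the single-dose screen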
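test system = bovine IAP enzyme | medium = DEA buffer 100 mM, pH 9.8, with MgCl2 1.0 mM, ZnCl2 0.02 mM | detection = luminescence | dosing = single compound dose of 20 µM, 2% DMSO final | incubation = 30 min reaction at room temperature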
mIAP act = activators of mouse IAP, primary screen, biochemical, luminescence, uHTS | intestinal alkaline phosphatase [Mus musculus] | muIAP, CDP-Star luminescence, 30 min; active compounds read high; 1 = vehicle-only enzyme signal, 0 = enzyme-free wells | activation factor at 10 µM | 330,000 tested, 0.24% active | AID 2805, 2010;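 active = activation factor of at least 2 at 20 µM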
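Assay system: mouse IAP enzyme; reagent: chemiluminescent substrate CDP-Star; dosing: test compounds delivered from DMSO solution; schedule: 30 min at room temperature; measured by: luminescence from enzymatic CDP-Star hydrolysis; controls: DMSO-only wells and no-enzyme negative control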
mIAP inh conf = inhibitors of mouse IAP, confirmation, biochemical, luminescence, single concentration. shares compounds with mIAP block. purified mouse IAP, CDP-Star luminescence, 30 min. inhibition, % at 10 µM. 11,000 tested, 4.7% active. AID 434971, 2010;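 active = inhibition of at least 40% at 10 µM in either of the two replicates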;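 also: plate controls were DMSO wells with enzyme for no effect and buffer wells lacking enzyme for full effect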
Numbers without * were called inactive; i = inactive; · = not tested or not shown.

SMILES	mIAP block	hIAP act	bIAP act	hIAP block	bIAP inh	mIAP act	mIAP inh conf
COC(=O)C1=C(CS(=O)(=O)c2ccc(Cl)cc2)NC(=O)NC1c1ccc(O)cc1 (centres undefined)	-6	0.92	·	8	·	1.1	·
CCOc1ccc(OCCC(=O)NNC(=O)c2ccncc2)cc1	-5	0.91	·	9	·	1.1	·
COc1cc(/C=N/NC(=O)c2cc(O)cc(O)c2)ccc1OC(=O)c1ccccc1	50*	0.94	·	6	·	0.5	57*
Cc1cc(C)c2c(c1)NC(c1cc3c(cc1Br)OCO3)C1CC=CC21 (centres undefined)	·	·	1	·	4	·	·
c1coc(CNc2nc(-c3cccs3)cs2)c1	45*	1	1	0	2	0.55	49*
C[C@H](CO)N1C[C@H](C)[C@@H](CN(C)S(=O)(=O)c2ccc(F)cc2)Oc2ccc(NC(=O)NC3CCCCC3)cc2C1=O	-317	1.3	·	-27	·	4.2*	-120
NS(=O)(=O)c1ccc(CNC(=O)/C=C/c2ccco2)cc1	46*	0.98	·	2	·	0.54	50*
N#Cc1ccc(N2CCCNCC2)nc1	-2	1	·	-3	·	1	·
CCN(CC)CCNC(=O)c1ccc(NC(=O)Nc2cccc3ccccc23)cc1	-214	1.5	·	-54	·	3.1*	-160
O=C(c1c(O)cc(O)cc1O)C1c2c(cc(O)c3c2O[C@H](c2ccc(O)cc2)[C@@H](O)C3)OC1c1ccc(O)cc1 (some centres undefined)	58*	0.92	·	8	·	0.41	47*
C#CCOCCOCCOCCNc1nc(N2CCN(C(=O)CCCCCCCCCCNC(=O)[C@H]([C@@H](C)CC)n3cc(CCCCN=C(N)N)nn3)CC2)nc(N2CCN(C(=O)CCCCCCCCCCNC(=O)[C@H](CCCN=C(N)N)n3cc(C[C@@H](C)CC)nn3)CC2)n1	-343	1.5	·	-49	·	4.4*	i
Nc1nnc(Cc2ccccc2)s1	-2	1.1	0.9	-14	14	1	·
CC(C)(C)c1nc(NC(=O)Nc2ccccc2)sc1Br	-192	0.95	1	5	-2	2.9*	-112
Cc1ccc(S(=O)(=O)N2CCOCC2)cc1NC(=O)COC(=O)c1ccc(Cl)s1	-10	1.2	·	-18	·	1.1	·
CCOC(=O)Cn1c(=O)c2c(nc3n2CC(C)CN3Cc2ccccc2)n(C)c1=O (centres undefined)	-9	1.1	·	-12	·	1.1	·
C=CCNC(=S)NNC(=O)c1ccco1	10	1.4	1.3	-37	-26	0.9	·
Cc1cc(Cn2nc(-c3ccccc3)cc2C(=O)NCc2cccc(Br)c2)on1	-299	1.1	·	-10	·	4*	-230
COCCn1nnnc1C(c1cc2cc(C)ccc2[nH]c1=O)N1CCCCCC1 (centres undefined)	67*	0.92	1.1	8	-13	0.33	70*
O=C(N/N=C/c1ccc([N+](=O)[O-])o1)c1ccc2c(c1)OCO2	45*	1.1	·	-8	·	0.55	55*
CC1=C(C(=O)Nc2ccccc2)C(c2ccc(C)o2)n2c(s/c(=C\c3ccco3)c2=O)=N1 (centres undefined)	44*	1.2	0.8	-18	20	0.56	65*
O=C(NCc1ccco1)c1ccccc1Br	-8	1	1	-2	5	1.1	·
Nc1cccc2cnccc12	4	1.1	1	-13	0	0.96	·
CN(CC(=O)OCC(=O)NC1CCCC1)S(=O)(=O)c1ccc(Cl)cc1	1	1.1	·	-14	·	0.99	·
Cc1cc(C)c(NC(=O)CN(C)CC(=O)N(C)CC(=O)Nc2c(Cl)cccc2Cl)c(C)c1	5	0.97	·	3	·	0.95	·
CCN(CC)c1ccc(NC(=O)COC(=O)COc2ccccc2[N+](=O)[O-])cc1	2	0.99	1.1	1	-7	0.98	·
SMILES	mIAP block	hIAP act	bIAP act	hIAP block	bIAP inh	mIAP act	mIAP inh conf
COc1cccc(CNC(=O)CCC2CCCN(C(=O)c3cc(C)on3)C2)c1 (centres undefined)	-14	1.1	1	-5	-1	1.1	·
COc1ccc(NC(=O)CCN2CCN(S(=O)(=O)c3ccc(Br)cc3)CC2)cc1	4	1.1	·	-15	·	0.96	·
CC(C)C(C(=O)O)N1C(=O)/C(=C/C=C/c2ccco2)SC1=S (centres undefined)	66*	1.1	0.8	-11	23	0.34	74*
COc1ccc(CN2C3CCCC2CC(NC(=O)Nc2ccccc2C)C3)cc1 (centres undefined)	-198	0.91	0.9	9	6	3*	-143
Nc1ncc2c(n1)-c1ccoc1CC2	41*	0.9	·	10	·	0.59	56*
COc1cccc(/C=N/NC(=O)CNC(=O)COc2ccccc2)c1O	-2	1.5	·	-52	·	1	·
C#CCOCCOCCOCCNc1nc(N2CCN(C(=O)CCCCCCCCCCNC(=O)[C@@H](CCSC)n3cc(CCO)nn3)CC2)nc(N2CCN(C(=O)CCCCCCCCCCNC(=O)[C@H]([C@@H](C)CC)n3cc(CCCCN=C(N)N)nn3)CC2)n1	i	1.5	·	-53	·	22*	i
CCCn1c(N)c(C(c2ccc(C(=O)OC)cc2)N2CCN(c3ccccc3)CC2)c(=O)[nH]c1=O (centres undefined)	-18	1	1.4	-1	-45	1.2	·
CCCCN1C(=O)/C(=C/C=C2\N(C)c3ccccc3C2(C)C)SC1=S	51*	0.77	0.5	23	·	0.49	43*
COc1ccc(NC(=S)NCCC(c2ccccc2)c2ccccc2)c(OC)c1	-77	1	1.4	-2	-38	1.8	·
Cc1ccc(/C=C2\SC(=S)N(C3CCS(=O)(=O)C3)C2=O)cc1 (centres undefined)	14	0.98	0.8	2	19	0.86	·
O=C(N/N=C/c1ccncc1)C12CC3CC(CC(C3)C1)C2	-6	0.99	1.1	1	-7	1.1	·
O=c1oc2ccccc2c(Nc2cccc(O)c2)c1[N+](=O)[O-]	48*	0.85	0.7	15	27	0.52	50*
O=C(NCC1CCN(Cc2ccccc2F)CC1)Nc1ccccc1F	-30	1.1	·	-7	·	1.3	·
Cc1nonc1C(=O)N/N=C/c1ccc([N+](=O)[O-])o1	47*	1.2	1.3	-17	-28	0.53	60*
CN1CCN(S(=O)(=O)c2ccc3[nH]c(=O)oc3c2)CC1	43*	0.86	0.8	14	19	0.57	59*
Cc1ccccc1NC(=O)CSc1nnc(-c2ccco2)c(-c2ccco2)n1	52*	0.99	0.9	1	10	0.47	51*
CC(C)(C#N)NC(=O)C(=O)c1c(-c2ccccc2)cc2ccccn12	9	0.98	·	2	·	0.91	·

Source: PubChem BioAssay (Sanford-Burnham Center for Chemical Genomics)
